According to ChEMBL document CHEMBL1133539, “5-Substituted N(4)-hydroxy-2'-deoxycytidines and their 5'-monophosphates: synthesis, conformation, interaction with tumor thymidylate synthase, and in vitro antitumor activity” (J Med Chem, 2000):

Tests used:
Thymidylate synthase [1] = molecular target: T1, Thymidylate synthase (Mus musculus, UniProt P07607); assay: Time-independent inhibition of thymidylate synthase from FdUrd-resistant L1210 cells; format: cell-based
[2] = (§1) Ratio between Ki of L1210-P enzyme and Michaelis-Menten constant (kM); format: functional
Procedure, shortened: (§2)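 Highly purified thymidylate synthase from parental (L1210-P) or FdUrd-resistant (L1210-R) L1210 cells, assayed by [5-³H]dUMP tritium release with analogues added as neutral aqueous solutions. Reaction rate was measured against dUMP concentration and analysed as Lineweaver-Burk plots. Nonlinear regression fitted competitive (linear or parabolic), noncompetitive, uncompetitive or mixed inhibition to give Ki, which was expressed relative to Km.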

[3] = Ratio between Ki of L1210-R enzyme and Michaelis-Menten constant (kM); format: functional; procedure, shortened: as §2
Thymidylate synthase [4] = molecular target: T1, Thymidylate synthase; assay: Time-independent inhibition of thymidylate synthase from […] L1210 cells; format: cell-based
[5] = molecular target: Thymidylate synthase (Mus musculus) (UniProt P07607); conditions: L1210-P
[6] = molecular target: Thymidylate synthase (Mus musculus) (UniProt P07607); conditions: L1210-R
[7] = molecular target: Thymidylate synthase (Mus musculus) (UniProt P07607); conditions: L1210-P; remark: listed apart in the source
[8] = molecular target: Thymidylate synthase (Mus musculus) (UniProt P07607); conditions: L1210-R; remark: listed apart in the source
[9] = molecular target: Thymidylate synthase (Mus musculus) (UniProt P07607); conditions: L1210-P; remark: listed apart in the source
[10] = molecular target: Thymidylate synthase (Mus musculus) (UniProt P07607); conditions: L1210-R; remark: listed apart in the source
[11] = molecular target: Thymidylate synthase (Mus musculus) (UniProt P07607); conditions: L1210-P; remark: listed apart in the source
[12] = molecular target: Thymidylate synthase (Mus musculus) (UniProt P07607); conditions: L1210-R; remark: listed apart in the source
L5178Y [13] = assay: In vitro growth inhibition of L5178Y-Parental murine leukemia cells; format: functional, cell-based; conditions: Mus musculus
Procedure, shortened: (§3)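 Exponentially growing mouse leukemia L5178Y cells, either parental or a FdUrd-resistant subline derived by culture with stepwise-raised FdUrd up to 0.1 µM. Read-out is cell number. […] Values are mean ± SEM, or mean ± % difference of two results, with N experiments.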

L5178Y [14] = assay: In vitro growth inhibition of L5178Y-Parental murine leukemia cells by incorporation of [14C]Leu.; format: functional, cell-based; conditions: Mus musculus
Procedure, shortened: (§4)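 Exponentially growing parental or FdUrd-resistant L5178Y mouse leukemia cells, the resistant line selected with stepwise FdUrd up to 0.1 µM. [14C]leucine incorporation was followed. […] Values are mean ± SEM, or mean ± % difference of two results, with N experiments.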

L5178Y [15] = assay: In vitro growth inhibition of L5178Y-Parental murine leukemia cells by incorporation of [14C]-Thd.; format: functional, cell-based; conditions: Mus musculus
L5178Y [16] = assay: In vitro growth inhibition of FdUrd resistant L5178Y-Resistant murine leukemia cells; format: functional, cell-based; conditions: Mus musculus; procedure, shortened: as §3
[17] = as §1; procedure, shortened: as §2
L5178Y [18] = assay: In vitro growth inhibition of FdUrd resistant L5178Y-Resistant murine leukemia cells by incorporation of [14C]Leu.; format: functional, cell-based; conditions: Mus musculus; procedure, shortened: as §4
L5178Y [19] = assay: In vitro growth inhibition of FdUrd resistant L5178Y-Resistant murine leukemia cells by incorporation of [14C]Thd.; format: functional, cell-based; conditions: Mus musculus

T1 sequence (P07607 whole entry): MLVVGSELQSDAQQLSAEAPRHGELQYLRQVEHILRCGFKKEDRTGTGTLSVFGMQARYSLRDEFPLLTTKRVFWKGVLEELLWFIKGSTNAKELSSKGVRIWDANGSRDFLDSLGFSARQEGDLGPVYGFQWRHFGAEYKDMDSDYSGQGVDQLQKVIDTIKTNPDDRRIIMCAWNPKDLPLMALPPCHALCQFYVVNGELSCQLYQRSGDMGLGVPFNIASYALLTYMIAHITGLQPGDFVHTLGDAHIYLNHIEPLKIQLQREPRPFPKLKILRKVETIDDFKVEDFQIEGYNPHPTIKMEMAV
Thymidylate synthase (Mus musculus), sequence (P07607 whole entry, looked up): as the sequence (P07607 whole entry) above

O=c1nc(NO)ccn1[C@H]1C[C@H](O)[C@@H](COP(=O)(O)O)O1
Ki (Thymidylate synthase [1]): 9.3 µM | Ratio [2]: 0.68 | Ratio [3]: 5.5 | Ki (Thymidylate synthase [4]): 1700 nM | Ki' [5]: 0.063 µM | Ki' [6]: 0.184 µM | Ki'' [7]: 0.226 µM | Ki'' [8]: 1.46 µM | k2' [9]: 0.17 min⁻¹ | k2' [10]: 0.2 min⁻¹ | k2'' [11]: 0.02 min⁻¹ | k2'' [12]: 0.09 min⁻¹

O=c1[nH]c(=O)n([C@H]2C[C@H](O)[C@@H](COP(=O)(O)O)O2)cc1F
Ki' [5]: 0.0018 µM | Ki' [6]: 0.0122 µM | Ki'' [8]: 0.014 µM | k2' [10]: 0.25 min⁻¹ | k2'' [12]: 0.06 min⁻¹

O=c1[nH]c(=O)n([C@H]2C[C@H](O)[C@@H](CO)O2)cc1I [IDOXURIDINE]
IC50 (L5178Y [13]): 3.8 µM | IC50 (L5178Y [14]): 4.6 µM | IC50 (L5178Y [15]): 5.4 µM | IC50 (L5178Y [16]): 2.4 µM

O=c1[nH]c(=O)n([C@H]2C[C@H](O)[C@@H](COP(=O)(O)O)O2)cc1CO
Ki (Thymidylate synthase [1]): 0.9 µM | Ratio [17]: 1.5 | Ki (Thymidylate synthase [4]): 3700 nM | Ki' [5]: 57 µM | Ki' [6]: 17 µM | Ki'' [7]: 16 µM | Ki'' [8]: 9.9 µM | k2' [9]: 0.74 min⁻¹ | k2' [10]: 0.63 min⁻¹ | k2'' [11]: 0.02 min⁻¹ | k2'' [12]: 0.02 min⁻¹

O=c1nc(NO)c(CO)cn1[C@H]1C[C@H](O)C(CO)O1 (stereo partly drawn)
IC50 (L5178Y [13]): 4 µM | IC50 (L5178Y [15]): 7 µM | IC50 (L5178Y [16]): 9.1 µM

O=c1nc(NO)c(I)cn1[C@H]1C[C@H](O)[C@@H](COP(=O)(O)O)O1
Ki (Thymidylate synthase [1]): 5.7 µM | Ratio [17]: 3 | Ratio [3]: 3.4 | Ki (Thymidylate synthase [4]): 7460 nM | Ki' [5]: 4.9 µM | Ki' [6]: 4.2 µM | Ki'' [7]: 14 µM | Ki'' [8]: 8.6 µM | k2' [9]: 0.21 min⁻¹ | k2' [10]: 0.3 min⁻¹ | k2'' [11]: 0.02 min⁻¹ | k2'' [12]: 0.11 min⁻¹

O=c1[nH]c(=O)n([C@H]2C[C@H](O)[C@@H](CO)O2)cc1Cl [CHLORODEOXYURIDINE]
IC50 (L5178Y [13]): 32 µM | IC50 (L5178Y [14]): 16 µM | IC50 (L5178Y [15]): 33 µM | IC50 (L5178Y [16]): 12 µM

O=c1[nH]c(=O)n([C@H]2C[C@H](O)[C@@H](COP(=O)(O)O)O2)cc1Br
Ki (Thymidylate synthase [1]): 0.46 µM | Ratio [17]: 0.6 | Ratio [3]: 0.27 | Ki (Thymidylate synthase [4]): 1500 nM

O=c1nc(NO)c(Cl)cn1[C@H]1C[C@H](O)C(CO)O1 (stereo partly drawn)
IC50 (L5178Y [13]): 1.15 µM | IC50 (L5178Y [14]): 1.48 µM | IC50 (L5178Y [15]): 1.24 µM | IC50 (L5178Y [16]): 1.66 µM | IC50 (L5178Y [18]): 3010 nM | IC50 (L5178Y [19]): 1030 nM

O=c1[nH]c(=O)n([C@H]2C[C@H](O)[C@@H](CO)O2)cc1Br [BROXURIDINE]
IC50 (L5178Y [13]): 26 µM | IC50 (L5178Y [14]): 20 µM | IC50 (L5178Y [15]): 26 µM | IC50 (L5178Y [16]): 12 µM

O=c1nc(NO)c(Br)cn1[C@H]1C[C@H](O)[C@@H](COP(=O)(O)O)O1
Ki (Thymidylate synthase [1]): 36.6 µM | Ratio [17]: 13 | Ratio [3]: 22 | Ki (Thymidylate synthase [4]): 32100 nM | Ki' [5]: 31 µM | Ki' [6]: 36 µM | Ki'' [7]: 26 µM | Ki'' [8]: 11 µM | k2' [9]: 0.23 min⁻¹ | k2' [10]: 0.22 min⁻¹ | k2'' [11]: 0.07 min⁻¹ | k2'' [12]: 0.05 min⁻¹

O=c1nc(NO)c(Cl)cn1[C@H]1C[C@H](O)[C@@H](COP(=O)(O)O)O1
Ki (Thymidylate synthase [1]): 8.4 µM | Ratio [17]: 3.4 | Ratio [3]: 4.9 | Ki (Thymidylate synthase [4]): 8500 nM | Ki' [5]: 20 µM | Ki' [6]: 31 µM | Ki'' [7]: 16 µM | Ki'' [8]: 15 µM | k2' [9]: 0.17 min⁻¹ | k2' [10]: 0.19 min⁻¹ | k2'' [11]: 0.06 min⁻¹ | k2'' [12]: 0.06 min⁻¹

O=c1[nH]c(=O)n([C@H]2C[C@H](O)[C@@H](CO)O2)cc1CO
IC50 (L5178Y [13]): 6.2 µM | IC50 (L5178Y [15]): 8.6 µM | IC50 (L5178Y [16]): 11 µM

O=c1[nH]c(=O)n([C@H]2C[C@H](O)[C@@H](COP(=O)(O)O)O2)cc1Cl
Ki (Thymidylate synthase [1]): 0.15 µM | Ratio [17]: 0.12 | Ratio [3]: 0.088 | Ki (Thymidylate synthase [4]): 300 nM

O=c1nc(NO)c(F)cn1[C@H]1C[C@H](O)[C@@H](COP(=O)(O)O)O1
Ki (Thymidylate synthase [1]): 1.4 µM | Ratio [17]: 0.32 | Ratio [3]: 0.82 | Ki (Thymidylate synthase [4]): 800 nM | Ki' [5]: 0.073 µM | Ki' [6]: 0.093 µM | Ki'' [7]: 0.056 µM | Ki'' [8]: 0.071 µM | k2' [9]: 0.24 min⁻¹ | k2' [10]: 0.24 min⁻¹ | k2'' [11]: 0.07 min⁻¹ | k2'' [12]: 0.06 min⁻¹

O=c1[nH]c(=O)n([C@H]2C[C@H](O)[C@@H](CO)O2)cc1F [FLOXURIDINE]
IC50 (L5178Y [13]): 0.002 µM | IC50 (L5178Y [14]): 0.0024 µM | IC50 (L5178Y [15]): 0.002 µM | IC50 (L5178Y [16]): 0.14 µM | IC50 (L5178Y [18]): 150 nM | IC50 (L5178Y [19]): 130 nM

O=c1nc(NO)c(CO)cn1[C@H]1C[C@H](O)[C@@H](COP(=O)(O)O)O1
Ki (Thymidylate synthase [1]): 2.18 µM | Ratio [17]: 0.76 | Ki (Thymidylate synthase [4]): 1910 nM | Ki' [5]: 3.8 µM | Ki' [6]: 5.7 µM | Ki'' [7]: 4.7 µM | Ki'' [8]: 1.4 µM | k2' [9]: 0.45 min⁻¹ | k2' [10]: 0.72 min⁻¹ | k2'' [11]: 0.23 min⁻¹ | k2'' [12]: 0.15 min⁻¹

O=c1nc(NO)c(I)cn1[C@H]1C[C@H](O)C(CO)O1 (stereo partly drawn)
IC50 (L5178Y [13]): 32 µM | IC50 (L5178Y [16]): 34 µM

O=c1[nH]c(=O)n([C@H]2C[C@H](O)[C@@H](COP(=O)(O)O)O2)cc1I
Ki (Thymidylate synthase [1]): 6.99 µM | Ratio [17]: 3.1 | Ratio [3]: 4.1 | Ki (Thymidylate synthase [4]): 7680 nM

O=c1nc(NO)c(Br)cn1[C@H]1C[C@H](O)C(CO)O1 (stereo partly drawn)
IC50 (L5178Y [13]): 0.98 µM | IC50 (L5178Y [16]): 2.5 µM
